Test results: ChEMBL document CHEMBL1122796, “Synthesis and antihypertensive activity of 6,7-disubstituted trans-4-amino-3,4-dihydro-2,2-dimethyl-2H-1-benzopyran-3-ols” (1984)

Tests used:
Format in all cases: functional
Rattus norvegicus [1] = experiment: Compound was evaluated for oral antihypertensive activity in spontaneously hypertensive rats at 0.3 mg/kg peroral administration
How it was run: (§1)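 Conscious spontaneously hypertensive rats (Okamoto-derived, 14-24 weeks old, systolic BP ≥180 mmHg), usually six per compound. Dosed orally by needle into the esophagus as a solution or suspension in 1% w/v methylcellulose; doses as free base. Systolic BP measured by tail cuff, restrained at 33.5 ± 0.5 °C, each reading a mean of ≥6 recordings, predose and at 1-6 h.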

Rattus norvegicus [2] = experiment: Compound was evaluated for oral antihypertensive activity in spontaneously hypertensive rats at 1 mg/kg peroral administration; how it was run: as §1
Rattus norvegicus [3] = experiment: Compound was evaluated for oral antihypertensive activity in spontaneously hypertensive rats at 10 mg/kg peroral administration; how it was run: as §1
Rattus norvegicus [4] = experiment: Compound was evaluated for oral antihypertensive activity in spontaneously hypertensive rats at 3 mg/kg peroral administration; how it was run: as §1
Rattus norvegicus [5] = experiment: Compound was evaluated for oral antihypertensive activity in spontaneously hypertensive rats at 0.01 mg/kg peroral administration; how it was run: as §1
Rattus norvegicus [6] = experiment: Compound was evaluated for oral antihypertensive activity in spontaneously hypertensive rats at 0.03 mg/kg peroral administration; how it was run: as §1
Rattus norvegicus [7] = experiment: Compound was evaluated for oral antihypertensive activity in spontaneously hypertensive rats at 0.1 mg/kg peroral administration; how it was run: as §1
Rattus norvegicus [8] = experiment: Compound was evaluated for antihypertensive activity in deoxy-corticosterone acetate (DOCA) treated hypertensive rats at 0.3 mg/kg peroral administration; conditions: route oral
Rattus norvegicus [9] = experiment: Compound was evaluated for antihypertensive activity in deoxy-corticosterone acetate (DOCA) treated hypertensive rats at 1 mg/kg peroral administration; conditions: route oral
Rattus norvegicus [10] = experiment: Compound was evaluated for antihypertensive activity in deoxy-corticosterone acetate (DOCA) treated hypertensive rats at 100 mg/kg peroral administration; conditions: route oral
Rattus norvegicus [11] = experiment: Compound was evaluated for antihypertensive activity in deoxy-corticosterone acetate (DOCA) treated hypertensive rats at 10 mg/kg peroral administration; conditions: route oral
Rattus norvegicus [12] = experiment: Compound was evaluated for oral antihypertensive activity in spontaneously hypertensive rats at 100 mg/kg peroral administration; how it was run: as §1
Rattus norvegicus [13] = experiment: Compound was evaluated for antihypertensive activity in deoxy-corticosterone acetate (DOCA) treated hypertensive rats at 3 mg/kg peroral administration; conditions: route oral

CC(=O)Nc1cc2c(cc1C(N)=O)[C@@H](N1CCCCC1)[C@H](O)C(C)(C)O2
Max fall in blood pressure (Rattus norvegicus [1]): 34 mmHg
Max fall in blood pressure (Rattus norvegicus [2]): 50 mmHg

CC(=O)Nc1cc2c(cc1[N+](=O)[O-])OC(C)(C)[C@@H](O)[C@@H]2N1CCCCC1
Max fall in blood pressure (Rattus norvegicus [3]): 89 mmHg
Max fall in blood pressure (Rattus norvegicus [4]): 44 mmHg

CC1(C)Oc2cc(N)c([N+](=O)[O-])cc2[C@@H](N2CCCCC2)[C@@H]1O
Max fall in blood pressure (Rattus norvegicus [5]): 14 mmHg
Max fall in blood pressure (Rattus norvegicus [6]): 71 mmHg
Max fall in blood pressure (Rattus norvegicus [7]): 110 mmHg
Max fall in blood pressure (Rattus norvegicus [1]): 111 mmHg

CC1(C)Oc2cc([N+](=O)[O-])c(N)cc2[C@@H](N2CCCCC2)[C@@H]1O
Max fall in blood pressure (Rattus norvegicus [1]): 42 mmHg
Max fall in blood pressure (Rattus norvegicus [2]): 67 mmHg

CC(=O)Nc1cc2c(cc1C#N)[C@@H](N1CCCC1)[C@H](O)C(C)(C)O2
Max fall in blood pressure (Rattus norvegicus [7]): 36 mmHg
Max fall in blood pressure (Rattus norvegicus [1]): 149 mmHg

CC(=O)Nc1cc2c(cc1[N+](=O)[O-])OC(C)(C)[C@@H](O)[C@@H]2N1CCCC1
Max fall in blood pressure (Rattus norvegicus [3]): 99 mmHg
Max fall in blood pressure (Rattus norvegicus [4]): 25 mmHg

CC1(C)Oc2cc([N+](=O)[O-])c(N)cc2[C@@H](N2CCCC2)[C@@H]1O
Max fall in blood pressure (Rattus norvegicus [7]): 22 mmHg
Max fall in blood pressure (Rattus norvegicus [1]): 83 mmHg
Max fall in blood pressure (Rattus norvegicus [2]): 71 mmHg

CC1(C)Oc2ccc(C#N)cc2C(N2CCCC2)[C@@H]1O.CS(=O)(=O)O (some centres not stated)
Max fall in blood pressure (Rattus norvegicus [8]): 15 mmHg
Max fall in blood pressure (Rattus norvegicus [1]): 41 mmHg
Max fall in blood pressure (Rattus norvegicus [2]): 61 mmHg
Max fall in blood pressure (Rattus norvegicus [9]): 43 mmHg

CC1(C)Oc2cc(N)c(C#N)cc2[C@@H](N2CCCC2)[C@@H]1O
Max fall in blood pressure (Rattus norvegicus [6]): 40 mmHg
Max fall in blood pressure (Rattus norvegicus [7]): 54 mmHg
Max fall in blood pressure (Rattus norvegicus [1]): 115 mmHg

CC(=O)Nc1cc2c(cc1[N+](=O)[O-])[C@@H](N1CCCCC1)[C@H](O)C(C)(C)O2
Max fall in blood pressure (Rattus norvegicus [7]): 78 mmHg
Max fall in blood pressure (Rattus norvegicus [1]): 108 mmHg

CC1(C)Oc2cc(N)c([N+](=O)[O-])cc2[C@@H](N2CCCC2)[C@@H]1O
Max fall in blood pressure (Rattus norvegicus [6]): 47 mmHg
Max fall in blood pressure (Rattus norvegicus [7]): 122 mmHg

CC1(C)Oc2ccc(N)cc2C(N2CCCC2)[C@@H]1O.CS(=O)(=O)O (some centres not stated)
Max fall in blood pressure (Rattus norvegicus [3]): -10 mmHg
Max fall in blood pressure (Rattus norvegicus [9]): 6 mmHg

CC1(C)Oc2ccc([N+](=O)[O-])cc2C(N2CCCC2)[C@@H]1O.Cl (some centres not stated)
Max fall in blood pressure (Rattus norvegicus [1]): 32 mmHg
Max fall in blood pressure (Rattus norvegicus [2]): 52 mmHg
Max fall in blood pressure (Rattus norvegicus [9]): 52 mmHg

CC(=O)Nc1ccc2c(c1)C(N1CCCCC1)[C@H](O)C(C)(C)O2.Cl (some centres not stated)
Max fall in blood pressure (Rattus norvegicus [10]): 4 mmHg
Max fall in blood pressure (Rattus norvegicus [3]): 19 mmHg
Max fall in blood pressure (Rattus norvegicus [11]): 6 mmHg
Max fall in blood pressure (Rattus norvegicus [12]): 42 mmHg

CC1(C)Oc2cc([N+](=O)[O-])ccc2C(N2CCCC2)[C@@H]1O.Cl (some centres not stated)
Max fall in blood pressure (Rattus norvegicus [13]): 90 mmHg
Max fall in blood pressure (Rattus norvegicus [1]): 17 mmHg
Max fall in blood pressure (Rattus norvegicus [2]): 83 mmHg
Max fall in blood pressure (Rattus norvegicus [9]): 44 mmHg

CC1(C)Oc2ccc(C(N)=O)cc2C(N2CCCCC2)[C@@H]1O.Cl (some centres not stated)
Max fall in blood pressure (Rattus norvegicus [3]): 109 mmHg
Max fall in blood pressure (Rattus norvegicus [2]): 24 mmHg
Max fall in blood pressure (Rattus norvegicus [4]): 76 mmHg
Max fall in blood pressure (Rattus norvegicus [9]): 9 mmHg

Cl.NNc1nncc2ccccc12 [HYDRALAZINE HYDROCHLORIDE]
Max fall in blood pressure (Rattus norvegicus [13]): 65 mmHg
Max fall in blood pressure (Rattus norvegicus [3]): 89 mmHg
Max fall in blood pressure (Rattus norvegicus [2]): 42 mmHg
Max fall in blood pressure (Rattus norvegicus [4]): 51 mmHg
Max fall in blood pressure (Rattus norvegicus [9]): 32 mmHg
Max fall in blood pressure (Rattus norvegicus [11]): 113 mmHg

COC(=O)C1=C(C)NC(C)=C(C(=O)OC)C1c1ccccc1[N+](=O)[O-] [NIFEDIPINE]
Max fall in blood pressure (Rattus norvegicus [8]): 20 mmHg
Max fall in blood pressure (Rattus norvegicus [13]): 51 mmHg
Max fall in blood pressure (Rattus norvegicus [1]): 13 mmHg
Max fall in blood pressure (Rattus norvegicus [2]): 30 mmHg
Max fall in blood pressure (Rattus norvegicus [4]): 62 mmHg
Max fall in blood pressure (Rattus norvegicus [9]): 33 mmHg
